What all share (assay type): functional
Assay [1] relates to Oryctolagus cuniculus. Nature of the assay: Febrile responses of compound was measured in rabbit after iv injection at the dose of 1 mg/kg. The essentials:
(§1)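 Rabbits (strain HYL A, 3–3.5 kg), three per specimen, per French/European pharmacopoeia. Compound dissolved in pyrogen-free isotonic saline and given iv, first at 1 mg/kg. Rectal temperature recorded continuously and automatically. A specimen was judged nonpyrogenic if no rabbit rose above 0.5 °C; such specimens then went on to 3, 5 and 10 mg/kg. ΔT reported per rabbit, with the mean.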

Assay [2] has as its system Klebsiella pneumoniae. Nature of the assay: Protective activity against Klebsiella pneumoniae was measured as difference between the percentage of survivors in treated group and its respective control group. Further details: concentration or dose not given beside the values. The essentials: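 Mice, 24 per group. Compound given iv at 100 μg on day 0; on day +1, intramuscular challenge with 10^4 K. pneumoniae. Mortality followed from day 1 to day 15. Protection is the percentage of survivors in the treated group minus that in its control group at day +15.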

The subject of assay [3] is Mus musculus. Nature of the assay: Adjuvant activity was measured after sc administration in phosphate buffer saline (PBS) to mice with BSA and expressed as primary response. The essentials: (§2)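 Female Swiss mice, 5–6 weeks old. BSA antigen given sc in PBS: 0.5 mg to prime, then 0.1 mg one month later as boost. Glycopeptide (0.1 mg) given with the priming injection. Sera pooled on day 21 for the primary titer; on day 37 sera titrated individually for the secondary titer. Titer is log of highest serum dilution agglutinating BSA-coated sheep RBC (passive hemagglutination). Student's t test vs controls.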

Assay [4] concerns Oryctolagus cuniculus. Kind of assay: Febrile responses of compound was measured in rabbit after iv injection at the dose of 3 mg/kg. In a few lines:
as §1

For assay [5], the system named is Oryctolagus cuniculus. Nature of the assay: Febrile responses of compound was measured in rabbit after iv injection at the dose of 10 mg/kg. In a few lines: as §1
Assay [6] concerns Klebsiella pneumoniae. Nature of the assay: Protective activity against Klebsiella pneumoniae was measured as number of survivors to the number of total animals used; 0/24.
The test system of assay [7] is Mus musculus. Kind of assay: Adjuvant activity was measured after sc administration in phosphate buffer saline (PBS) to mice with BSA and expressed as secondary response. In a few lines: as §2
Assay [8] deals with Oryctolagus cuniculus. Nature of the assay: Febrile responses of compound was measured in rabbit after iv injection at the dose of 5 mg/kg. The essentials: as §1
In assay [9] the test system is Klebsiella pneumoniae. Nature of the assay: Protective activity against Klebsiella pneumoniae was measured as number of survivors to the number of total animals used; 8/24.
Assay [10] concerns Klebsiella pneumoniae. Kind of assay: Protective activity against Klebsiella pneumoniae was measured as number of survivors to the number of total animals used; 4/24.
For assay [11], the system named is Klebsiella pneumoniae. Nature of the assay: Protective activity against Klebsiella pneumoniae was measured as number of survivors to the number of total animals used; 16/24.
Assay [12] concerns Klebsiella pneumoniae. Kind of assay: Protective activity against Klebsiella pneumoniae was measured as number of survivors to the number of total animals used; 7/24.
In assay [13] the test system is Klebsiella pneumoniae. Kind of assay: Protective activity against Klebsiella pneumoniae was measured as number of survivors to the number of total animals used; 10/24.
Assay [14] relates to Klebsiella pneumoniae. Nature of the assay: Protective activity against Klebsiella pneumoniae was measured as number of survivors to the number of total animals used;15/24.
Assay [15] relates to Klebsiella pneumoniae. Kind of assay: Protective activity against Klebsiella pneumoniae was measured as number of survivors to the number of total animals used; 3/24.

SMILES strings stand for the structures. Several values for one entry are separate records, joined by “and”; a condition that tells them apart may be missing. Equal values may be shown once.

The results in this text go back to ChEMBL document CHEMBL1121936, “Apyrogenic, adjuvant-active N-acetylmuramyl-dipeptides” (1982).

Regarding `CCOC(=O)[C@H](CCC(N)=O)NC(=O)[C@H](C)NC(=O)[C@@H](C)OC1C(O)C(CO)OC(O)C1NC(C)=O` (stereo partly specified), the “Delta T” value with Oryctolagus cuniculus [1] is 0.23 °C; in the assay with Oryctolagus cuniculus [4], 0.03 °C; in the assay with Oryctolagus cuniculus [5] (10 mg/kg), 0.47 °C and 0.32 °C. The compound further displayed a Protection in the assay with Klebsiella pneumoniae [2] of 0%. In addition, the Primary response in the assay with Mus musculus [3] turned out to be 4.64. Moreover, the Survivors in the assay with Klebsiella pneumoniae [6] stood at 0 N/total. Further, the Secondary response with Mus musculus [7] is listed as 9.53.
Consider `COC(=O)CC[C@H](NC(=O)[C@H](C)NC(=O)[C@@H](C)OC1C(O)C(CO)OC(O)C1NC(C)=O)C(=O)OC` (stereo partly specified), for which the “Delta T” value was 1.1 °C and 0.9 °C in the assay on Oryctolagus cuniculus [8] (5 mg/kg); 0.33 °C and 0.13 °C in the assay with Oryctolagus cuniculus [1] (1 mg/kg); 0.4 °C and 0.17 °C with Oryctolagus cuniculus [4] (3 mg/kg).
In the case of `CCCCCCOC(=O)[C@H](CCC(N)=O)NC(=O)[C@H](C)NC(=O)[C@@H](C)OC1C(O)C(CO)OC(O)C1NC(C)=O` (stereo partly specified), the “Delta T” value in the assay with Oryctolagus cuniculus [1] amounted to 0.13 °C; in the assay with Oryctolagus cuniculus [4], 0.2 °C; in the assay on Oryctolagus cuniculus [5], 0.13 °C. The same compound showed a Protection in the assay on Klebsiella pneumoniae [2] of 29%. Also, in the assay on Mus musculus [3], the Primary response was 2.75. Further, the Survivors in the assay on Klebsiella pneumoniae [9] is on record as 8 N/total. Also, the Secondary response in the assay with Mus musculus [7] is reported as 7.71.
For `CC(=O)NC1C(O)OC(CO)C(O)C1O[C@H](C)C(=O)N[C@@H](C)C(=O)N[C@@H](CCC(=O)O)C(=O)O` (stereo partly specified), the “Delta T” value with Oryctolagus cuniculus [1] (1 mg/kg) is 0.37 °C and 0.5 °C; with Oryctolagus cuniculus [4], 0.8 °C.
In turn, `CCCCCCCCCCOC(=O)[C@H](CCC(N)=O)NC(=O)[C@H](C)NC(=O)[C@@H](C)OC1C(O)C(CO)OC(O)C1NC(C)=O` (stereo partly specified) displayed a Survivors in the assay on Klebsiella pneumoniae [10] of 4 N/total. Moreover, the “Delta T” value worked out at 0.2 °C in the assay with Oryctolagus cuniculus [1], 0.17 °C in the assay with Oryctolagus cuniculus [4] and 0.23 °C in the assay with Oryctolagus cuniculus [5]. The compound also had a Protection with Klebsiella pneumoniae [2] of 12%. The Primary response with Mus musculus [3] was found to be 3.64. In the assay on Mus musculus [7], the Secondary response is recorded as 9.1.
For `CC(=O)NC1C(O)OC(CO)C(O)C1O[C@H](C)C(=O)N[C@@H](C)C(=O)N[C@@H](CCC(N)=O)C(=O)O` (stereo partly specified), the entries for the “Delta T” value in the assay with Oryctolagus cuniculus [1] and in the assay with Oryctolagus cuniculus [4] were 0.03 °C and 0.9 °C, respectively. The Primary response in the assay with Mus musculus [3] is on record as 2.97. Moreover, the Secondary response in the assay on Mus musculus [7] turned out to be 7.35.
Turning to `CCCCOC(=O)[C@H](CCC(N)=O)NC(=O)[C@H](C)NC(=O)[C@@H](C)OC1C(O)C(CO)OC(O)C1NC(C)=O` (stereo partly specified), the “Delta T” value in the assay with Oryctolagus cuniculus [1] is 0.03 °C; with Oryctolagus cuniculus [4], 0.26 °C; in the assay with Oryctolagus cuniculus [5], 0.3 °C. The same compound yielded a Protection with Klebsiella pneumoniae [2] of 63%. In the assay with Klebsiella pneumoniae [11], this compound had a Survivors of 16 N/total. Also, in the assay with Mus musculus [3], the Primary response worked out at 4.21. Further, the Secondary response in the assay on Mus musculus [7] was determined as 8.43.
With `CCCOC(=O)[C@H](CCC(N)=O)NC(=O)[C@H](C)NC(=O)[C@@H](C)OC1C(O)C(CO)OC(O)C1NC(C)=O` (stereo partly specified), the “Delta T” value in the assay on Oryctolagus cuniculus [1] was 0.2 °C; in the assay with Oryctolagus cuniculus [4] it was 0.43 °C; with Oryctolagus cuniculus [5] it was 0.07 degrees C. Besides, in the assay on Klebsiella pneumoniae [2], the Protection worked out at 25%. Moreover, the Primary response in the assay on Mus musculus [3] turned out to be 4.64. In the assay on Klebsiella pneumoniae [12], the Survivors came to 7 N/total. In addition, the Secondary response in the assay with Mus musculus [7] is reported as 9.52.
In the case of `CCCCCOC(=O)[C@H](CCC(N)=O)NC(=O)[C@H](C)NC(=O)[C@@H](C)OC1C(O)C(CO)OC(O)C1NC(C)=O` (stereo partly specified), the “Delta T” value in the assay on Oryctolagus cuniculus [1] was 0.1 °C; in the assay on Oryctolagus cuniculus [4] it was 0.03 °C; in the assay with Oryctolagus cuniculus [5], 0.13 °C. For the same compound, the Protection with Klebsiella pneumoniae [2] is reported as 37%. In the assay with Klebsiella pneumoniae [13], this compound returned a Survivors of 10 N/total. Also, the Primary response with Mus musculus [3] amounted to 1.64. Also, the Secondary response in the assay on Mus musculus [7] is on record as 7.8.
Regarding `CC(=O)N[C@H]1C(O)O[C@H](CO)[C@@H](O)[C@@H]1O[C@H](C)C(=O)N[C@@H](C)C(=O)N[C@H](CCC(=O)O)C(N)=O` (stereo partly specified) [MURAMYL DIPEPTIDE], in the assay on Oryctolagus cuniculus [1], the “Delta T” value is 0.76 °C. Also, the Protection in the assay on Klebsiella pneumoniae [2] is given as 58%. The same compound returned a Survivors in the assay on Klebsiella pneumoniae [14] of 15 N/total. The Primary response with Mus musculus [3] came to 3.64. In addition, the Secondary response in the assay with Mus musculus [7] was determined as 8.34.
As to `CC(=O)NC1C(O)OC(CO)C(O)C1O[C@H](C)C(=O)N[C@@H](C)C(=O)N[C@@H](CCC(N)=O)C(N)=O` (stereo partly specified), the figures for the “Delta T” value in the assay on Oryctolagus cuniculus [8], in the assay on Oryctolagus cuniculus [1] and with Oryctolagus cuniculus [4] were 0.67 °C, 0.1 °C and 0.2 °C, respectively.
Consider `COC(=O)[C@H](CCC(N)=O)NC(=O)[C@H](C)NC(=O)[C@@H](C)OC1C(O)C(CO)OC(O)C1NC(C)=O` (stereo partly specified), for which the “Delta T” value with Oryctolagus cuniculus [1] came to 0.1 °C; with Oryctolagus cuniculus [4], 0.23 °C; in the assay with Oryctolagus cuniculus [5], 0.1 °C. The Protection in the assay with Klebsiella pneumoniae [2] was found to be 8%. Besides, in the assay with Mus musculus [3], the Primary response is 3.85. In the assay on Mus musculus [7], the Secondary response is reported as 8.72. This compound also had a Survivors with Klebsiella pneumoniae [15] of 3 N/total.
